Source: ChEMBL document CHEMBL4130379, “Design, synthesis and bioevaluation of antitubulin agents carrying diaryl-5,5-fused-heterocycle scaffold” (Eur J Med Chem, 2017)
pIC50: −log10 of the molar value. The source made the active and inactive calls. The calls are words filed in the database; no cut-off is given here.

Experiments:
[1] = system: A549; experiment: Antiproliferative activity against human A549 cells after 72 hrs by MTT assay; format: functional, cell-based; settings: A549, 72 h
In short: (§1)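 MTT assay on human SGC-7901 gastric adenocarcinoma, A549 lung adenocarcinoma and HT-1080 fibrosarcoma cells. The read-out was the half maximal inhibitory concentration (IC50). SMART and ABI were run in parallel as positive controls.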

[2] = system: SGC-7901; experiment: Antiproliferative activity against human SGC7901 cells after 72 hrs by MTT assay; format: functional, cell-based; settings: SGC-7901, 72 h; in short: as §1
[3] = system: HT-1080; experiment: Antiproliferative activity against human HT1080 cells after 72 hrs by MTT assay; format: functional, cell-based; settings: HT-1080, 72 h; in short: as §1
[4] = species: Homo sapiens; experiment: Induction of cytoplasmic microtubule network disassembly in human SGC7901 cells at 2 times antiproliferative IC50 after 48 hrs by DAPI staining-based immunofluorescence microscopic method; format: cell-based
[5] = system: SGC-7901; experiment: Cell cycle arrest in human SGC7901 cells assessed as accumulation at G2/M phase at 0.044 uM by propidium iodide staining-based flow cytometry; format: functional; settings: TDE = time-dependent effect
In short: (§2)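 Time-course study in SGC-7901 cells treated with test agent. Cell cycle distribution (sub-G1, G0/G1, S, G2/M) and polyploidy were analysed by flow cytometry at successive time points.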

[6] = system: SGC-7901; experiment: Cell cycle arrest in human SGC7901 cells assessed as accumulation at sub-G1 phase at 0.044 uM after 6 to 72 hrs by propidium iodide staining-based flow cytometry; format: functional; in short: as §2
[7] = system: SGC-7901; experiment: Cell cycle arrest in human SGC7901 cells assessed as decrease in cell levels at G0/G1 phase at 0.044 uM after 6 to 72 hrs by propidium iodide staining-based flow cytometry; format: functional; in short: as §2
[8] = system: SGC-7901; experiment: Cell cycle arrest in human SGC7901 cells assessed as decrease in cell levels at S phase at 0.044 uM after 6 to 72 hrs by propidium iodide staining-based flow cytometry; format: functional; in short: as §2
[9] = system: SGC-7901; experiment: Cell cycle arrest in human SGC7901 cells assessed as induction of polyploidy at S phase at 0.044 uM after 24 hrs by propidium iodide staining-based flow cytometry; format: functional; in short: as §2
[10] = Inhibition of porcine brain tubulin polymerization preincubated for 1 min followed by GTP addition measured at 1 min intervals for 90 mins by spectrophotometric method
[11] = species: Sus scrofa; experiment: as above

Structure (SMILES)	pIC50 [1]	pIC50 [2]	pIC50 [3]	other results
COc1cc(C(=O)c2c[nH]c(-c3ccccc3)n2)cc(OC)c1OC	6.01	6.09	6.82	–
COc1cccc(-c2nnc3sc(-c4ccc(OC)c(N)c4)nn23)c1	6.92	7.23	7.06	–
COc1ccc(-c2nn3c(-c4ccc(OC)c(OC)c4)nnc3s2)cc1N	6.28	7.08	6.47	–
COc1ccc(-c2cc3[nH]nc(-c4cc(OC)c(OC)c(OC)c4)n3n2)cc1N	4.76	4.86	4.75	–
COc1cc(C(=O)c2csc(-c3ccccc3)n2)cc(OC)c1OC	7.54	7.72	7.55	Activity [4]: Active
COc1cc(-c2n[nH]c3cc(-c4ccc(Cl)cc4)nn23)cc(OC)c1OC	5.92	5.21	5.17	–
COc1ccc(-c2nnc3sc(-c4ccc(C)cc4)nn23)c(OC)c1OC	6.10	6.73	7.05	–
COc1ccc(-c2nn3c(-c4ccc5c(c4)OCO5)nnc3s2)cc1[N+](=O)[O-]	4.48	4.42	4.52	–
Cc1ccc(-c2nn3c(-c4ccc5c(c4)OCO5)nnc3s2)cc1	4.56	4.62	4.57	–
COc1ccc(-c2cc3[nH]nc(-c4cc(OC)c(OC)c(OC)c4)n3n2)cc1[N+](=O)[O-]	4.24	4.32	4.45	–
COc1ccc(-c2nnc3sc(-c4ccc(OC)c([N+](=O)[O-])c4)nn23)cc1OC	4.52	4.42	4.48	–
COc1ccc(-c2cc3[nH]nc(-c4cc(OC)c(OC)c(OC)c4)n3n2)cc1	4.58	4.57	4.58	–
COc1ccc(-c2nn3c(-c4cc(OC)c(OC)c(OC)c4)nnc3s2)cc1N	7.54	7.66	7.57	Activity [4]: Active; Activity [5]: Tde; Activity [6]: Active; Activity [7]: Active; Activity [8]: Active; Activity [9]: Active; pIC50 [10]: 6.11; inhibition [11]: Dose-dependent effect
COc1ccc(-c2nn3c(-c4ccc(OC)c(OC)c4OC)nnc3s2)cc1N	7.09	7.21	7.14	–
COc1ccc(-c2nn3c(-c4ccc5c(c4)OCO5)nnc3s2)cc1N	6.57	7.24	6.49	–
COc1ccc(-c2nn3c(-c4ccc(OC)c(OC)c4OC)nnc3s2)cc1	5.64	5.43	5.73	–
COc1cc(-c2n[nH]c3cc(-c4ccc(C)cc4)nn23)cc(OC)c1OC	4.53	4.47	4.29	–
COc1ccc(-c2nnc3sc(-c4ccc(OC)c([N+](=O)[O-])c4)nn23)cc1	4.57	4.66	4.56	–
COc1cccc(-c2nnc3sc(-c4ccc(OC)c([N+](=O)[O-])c4)nn23)c1	4.53	4.46	4.48	–
COc1ccc(-c2nn3c(-c4ccc5c(c4)OCO5)nnc3s2)cc1	4.53	4.59	4.61	–
COc1ccc(-c2nnc3sc(-c4ccc(OC)c(N)c4)nn23)cc1	4.83	4.85	4.79	–
COc1ccc(-c2nn3c(-c4ccc(OC)c(OC)c4OC)nnc3s2)cc1[N+](=O)[O-]	4.47	4.49	4.45	–
COc1ccc(-c2nn3c(-c4cc(OC)c(OC)c(OC)c4)nnc3s2)cc1[N+](=O)[O-]	4.58	4.63	4.52	–
